A value given as a limit tells only on which side of the number the result lay.

A short description of test [1]: Ratio of CC50 to that EC50 in mock infected cells. The format is functional. In short, it runs like this:
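Selectivity index is the ratio of CC50 (mock-infected MT-4 viability, MTT, 4 days) to EC50 (protection of HIV-1 IIIB-infected MT-4 cells, MTT, 4 days), both from parallel assays.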

For test [2], the system named is MT4. Kind of test: Cytotoxic concentration required to reduce the viability of mock-infected MT-4 cells. The format is functional. To be noted: Homo sapiens. The method, boiled down:
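Mock-infected MT-4 cells, 1 × 10^4 per well, were exposed to graded compound concentrations in parallel with the antiviral assay. Compounds came from 200 mM DMSO stocks diluted into medium. After 4 days at 37 °C, viability was measured by MTT. The value is the dose reducing viability by 50%, as a mean of at least two experiments.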

The subject of test [3] is MT4. Description: Effective dose required to achieve protection of MT-4 cells from HIV-1 induced cytopathogenicity. The class given is functional, cell-based. To be noted: Homo sapiens. The method, boiled down:
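MT-4 cells (RPMI 1640, 10% FCS, 37 °C, 5% CO2), 1 × 10^4 per well, were infected with 100 CCID50 of HIV-1 IIIB in the presence of graded compound concentrations. Compounds came from 200 mM DMSO stocks diluted into medium. After 4 days at 37 °C, viable cells were counted by MTT. The value is the dose giving 50% protection, as a mean of at least two experiments.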
On the technique in general: Protection from cytopathic effect is a common read-out in antiviral testing.

Test [4] deals with Human immunodeficiency virus type 1 reverse transcriptase (Human immunodeficiency virus 1, UniProt Q72547). Description: Inhibitory concentration required to inhibit the HIV-1 reverse transcriptase activity. In short, it runs like this: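 Purified recombinant HIV-1 RT, RNA-dependent polymerase activity. Template/primer poly(rC)-oligo(dG)12–18 at 0.5 OD260 unit/mL, with [3H]dGTP. Incubated 30 min at 37 °C, then acid-insoluble radioactivity counted on glass fiber filters. IC50 is the dose halving activity. Mean of at least two experiments.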

For test [5], the system named is MT4. Kind of test: Effective dose required to achieve protection of MT-4 cells from Y181C HIV-1 induced cytopathogenicity. To be noted: Homo sapiens. The class given is functional, cell-based. In short, it runs like this: (§1)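 MT-4 cells (1 × 10^4/well) in RPMI 1640 with 10% FCS, infected with 100 CCID50 of HIV-1 (IIIB wild type or Y181C), compounds from DMSO stock diluted in medium at various concentrations. After 4 days at 37 °C, viable cells counted by MTT. EC50 is the dose giving 50% protection from virus cytopathicity. Mean of at least two experiments.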

A short description of test [6]: Ratio of wild type IIIB to that of Y181C HIV-1 induced cytopathogenicity. The class given is functional.
The test system of test [7] is MT4. Kind of test: Effective dose required to achieve protection of MT-4 cells from wild type IIIB HIV-1 induced cytopathogenicity. The class given is functional, cell-based. To be noted: Homo sapiens. In short, it runs like this: as §1

As usually defined, the CC50 is the concentration at which the toxic effect on the cells reaches its halfway point. Take `Cc1c(Cc2c(F)cccc2F)nc(SC2CCCC2)[nH]c1=O`: the Selectivity index in test [1] is over 2500. Also, the CC50 with MT4 [2] is over 200000 nM.
A word on the EC50: it is the concentration needed to bring the measured effect to its halfway point. A low value points to an effect from little substance. By IC50 is commonly meant the point on the concentration scale where inhibition reaches its midpoint. For the compound `CC(c1cc(=O)[nH]c(SC2CCCC2)n1)c1c(F)cccc1F` (stereo not drawn), the EC50 in the test with MT4 [3] came out at 30 nM. For the same compound, the IC50 in test [4] stood at 30 nM. For the same compound, in test [1], the Selectivity index is reported as over 6666. For the same compound, in the test on MT4 [2], the CC50 is over 200000 nM.
Regarding `O=c1cc(Cc2c(F)cccc2F)nc(SC2CCCC2)[nH]1`, the Selectivity index in test [1] is given as over 2500. Further, the CC50 with MT4 [2] is over 200000 nM.
In the same order, the values of `CCOCn1c(Cc2ccccc2)c(C(C)C)c(=O)[nH]c1=O` [EMIVIRINE] are 6666 and 200000 nM.
For `Cc1ccnc2c1NC(=O)c1cccnc1N2C1CC1` [NEVIRAPINE], the EC50 in the test with MT4 [5] was over 30000 nM. The Ratio in test [6] was over 81.
As for `O=C1Nc2ccc(Cl)cc2[C@@](C#CC2CC2)(C(F)(F)F)O1`, the Ratio in test [6] was 6.
In the case of `Cc1c(C(C)c2c(F)cccc2F)nc(SC2CCCC2)[nH]c1=O` (stereo not drawn), the EC50 amounted to 200 nM with MT4 [5], 15 nM in the test with MT4 [7] and 6 nM in the test on MT4 [3]. Moreover, the Selectivity index in test [1] is reported as over 33333. This compound also showed a CC50 in the test on MT4 [2] of over 200000 nM. The Ratio in test [6] is 13.
In the case of `O=c1cc(Cc2c(F)cccc2F)nc(NC2CCCC2)[nH]1`, the EC50 in the test with MT4 [3] stood at 90 nM. The compound further displayed an IC50 in test [4] of 70 nM. Also, in test [1], the Selectivity index is over 2222. The compound further registered a CC50 with MT4 [2] of over 200000 nM.
As to `Cc1c(C(C)c2c(F)cccc2F)nc(NC2CCCC2)[nH]c1=O` (stereo not drawn), the EC50 with MT4 [5] was determined as 160 nM; in the test with MT4 [7], 30 nM; in the test with MT4 [3], 20 nM. In test [4], this compound came in with an IC50 of 35 nM. In addition, the Selectivity index in test [1] was determined as 4500. The CC50 in the test with MT4 [2] was 90000 nM. Also, the Ratio in test [6] came out at 5.3.
Compound `CC(c1cc(=O)[nH]c(NC2CCCC2)n1)c1c(F)cccc1F` (stereo not drawn) registered an EC50 with MT4 [3] of 30 nM. This compound also displayed an IC50 in test [4] of 40 nM. The Selectivity index in test [1] came to 3500. Moreover, the CC50 in the test on MT4 [2] was 76000 nM.
In the same order, the values of `Cc1c(Cc2c(F)cccc2F)nc(NC2CCCC2)[nH]c1=O` are 20 nM, 30 nM, over 10000 and over 200000 nM.
